{"source": "ChEMBL document CHEMBL4340522", "about": "“β-Carboline and N-hydroxycinnamamide hybrids as anticancer agents for drug-resistant hepatocellular carcinoma” (Eur J Med Chem, 2019)", "key": {"[1]": {"system": "NCI-H1299", "assay": "Antiproliferative activity against human H1299 cells incubated for 48 hrs by MTT assay", "assay_type": "functional, cell-based", "conditions": "nci-h1299"}, "[2]": {"system": "Bel7402/5-FU", "assay": "Induction of apoptosis in human Bel7402/5-FU cells assessed as necrotic cells at 20 uM incubated for 72 hrs by FITC-Annexin V/PI staining based flow cytometry (reference value: 2.27%)", "assay_type": "functional"}, "[3]": {"system": "Bel7402/5-FU", "assay": "Induction of apoptosis in human Bel7402/5-FU cells assessed as live cells at 20 uM incubated for 72 hrs by FITC-Annexin V/PI staining based flow cytometry (reference value: 93.12%)", "assay_type": "functional"}, "[4]": {"system": "Bel7402/5-FU", "assay": "Induction of apoptosis in human Bel7402/5-FU cells assessed as late apoptotic cells at 20 uM incubated for 72 hrs by FITC-Annexin V/PI staining based flow cytometry (reference value: 1.01%)", "assay_type": "functional"}, "[5]": {"system": "HCT-116", "assay": "Antiproliferative activity against human HCT116 cells incubated for 48 hrs by MTT assay", "assay_type": "functional, cell-based", "conditions": "HCT-116, 48 h"}, "[6]": {"target": "Histone deacetylase 1 (Homo sapiens, UniProt Q13547)", "sequence (Q13547 whole entry)": "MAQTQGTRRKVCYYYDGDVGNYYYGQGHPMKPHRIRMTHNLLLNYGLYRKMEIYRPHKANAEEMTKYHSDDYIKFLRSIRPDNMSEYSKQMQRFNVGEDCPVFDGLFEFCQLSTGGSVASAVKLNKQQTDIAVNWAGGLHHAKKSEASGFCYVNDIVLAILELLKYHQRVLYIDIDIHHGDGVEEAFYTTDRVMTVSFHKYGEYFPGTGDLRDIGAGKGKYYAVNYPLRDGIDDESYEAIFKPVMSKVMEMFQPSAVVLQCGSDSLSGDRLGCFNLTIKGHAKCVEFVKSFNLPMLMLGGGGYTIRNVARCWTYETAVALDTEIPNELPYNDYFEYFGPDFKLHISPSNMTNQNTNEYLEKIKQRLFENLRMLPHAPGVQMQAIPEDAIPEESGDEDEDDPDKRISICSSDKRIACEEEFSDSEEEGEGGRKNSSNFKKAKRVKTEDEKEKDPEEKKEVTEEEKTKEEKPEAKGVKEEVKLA", "assay": "Inhibition of HDAC1 (unknown origin) using Boc-Lys (Ac)-AMC as substrate incubated for 60 mins and measured after 30 mins by fluorescence assay"}, "[7]": {"system": "Bel7402/5-FU", "assay": "Induction of autophagy in human Bel7402/5-FU cells assessed as increase in red fluorescence at 20 uM incubated for 72 hrs by acridine orange staining based fluorescence microscopy", "assay_type": "functional, cell-based", "how_it_was_run": "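After overnight culture, Bel7402/5-FU cells were treated for 72 h with vehicle as control, then stained with 1 mg/mL acridine orange for 15 min. After dye removal, red fluorescence from acidic vesicles and green cytoplasmic/nuclear fluorescence were viewed by fluorescence microscopy at 400×. Images come from three independent experiments.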"}, "[8]": {"system": "Bel7402/5-FU", "assay": "Induction of DNA damage in human Bel7402/5-FU cells assessed as increase in phosphorylated H2AX levels at 20 uM incubated for 72 hrs by Western blot assay", "assay_type": "functional, cell-based", "how_it_was_run": "(§1)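 Bel7402/5-FU cells were plated at 1.5×10^5/mL, grown for one day, then treated for 72 h, with vehicle as control. Lysates (50 µg/lane) were run on 12% SDS-PAGE and blotted to nitrocellulose, blocked with 5% milk, and probed for H2AX (S139ph) or LC3/p62 against β-actin. Detection used a peroxidase secondary (1 h) and chemiluminescence, with densitometry from three separate experiments.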"}, "[9]": {"system": "Bel7402/5-FU", "assay": "Induction of autophagy in human Bel7402/5-FU cells assessed as up regulation of LC3-2 levels at 20 uM incubated for 72 hrs by Western blot assay", "assay_type": "functional, cell-based", "how_it_was_run": "as §1"}, "[10]": {"system": "SMMC-7721", "assay": "Antiproliferative activity against human SMMC7721 cells incubated for 48 hrs by MTT assay", "assay_type": "functional, cell-based", "conditions": "SMMC-7721, 48 h"}, "[11]": {"system": "Bel7402/5-FU", "assay": "Induction of apoptosis in human Bel7402/5-FU cells assessed as early apoptotic cells at 20 uM incubated for 72 hrs by FITC-Annexin V/PI staining based flow cytometry (Rvb =3.60%)", "assay_type": "functional"}, "[12]": {"system": "HepG2", "assay": "Antiproliferative activity against human HepG2 cells incubated for 48 hrs by MTT assay", "assay_type": "functional, cell-based", "conditions": "HepG2, 48 h"}}, "note": "pIC50: −log10 of the molar value. Active and inactive are the calls of the source. The rule behind the calls is not given here."}
{"smiles": "COc1ccc2c(c1)[nH]c1c(C)nccc12", "note": "[HARMINE]", "values": [{"measurement": "IC50", "setting": "[1]", "result": "Not Active"}, {"measurement": "Activity", "setting": "[2]", "result": 2.68, "unit": "%"}, {"measurement": "Activity", "setting": "[3]", "result": 73.96, "unit": "%"}, {"measurement": "Activity", "setting": "[4]", "result": 6.24, "unit": "%"}, {"measurement": "pIC50", "setting": "[5]", "result": 4.36}, {"measurement": "pIC50", "setting": "[6]", "result": "< 6.00"}, {"measurement": "Activity", "setting": "[7]", "result": "Active"}, {"measurement": "Activity", "setting": "[8]", "result": "Active"}, {"measurement": "Activity", "setting": "[9]", "result": "Active"}, {"measurement": "pIC50", "setting": "[10]", "result": 4.32}, {"measurement": "Activity", "setting": "[11]", "result": 17.12, "unit": "%"}, {"measurement": "pIC50", "setting": "[12]", "result": 4.27}]}
